Our source for the Activity and EC50 values is ChEMBL document CHEMBL1148085, “Indole alkaloids from Peschiera laeta that enhance vinblastine-mediated cytotoxicity with multidrug-resistant cells” (1994).

One experiment relates to KBV1. Nature of the experiment: Inhibition of ATP-dependent [3H]vinblastine binding to p-glycoprotein in multidrug-resistant human KBV1 cells. It counts as cell-based. In short, it runs like this: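 Plasma membrane vesicles from KB-V1 cells (60 μg protein) as P-glycoprotein source. Incubated with […] [3H]vinblastine and various compound concentrations (from DMSO) for 20 min at room temperature. Terminated by filtration onto BSA-pretreated glass fiber filters.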

The test system of the next experiment is P388. The experiment in a line: Cytotoxicity against mouse P388 cells after 48 hrs by SRB assay. It counts as functional. Conditions: P388, 48 h, read-out: ED50 (the source's name). In short, it runs like this: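 P-388 cells at 10×10^4 cells/ml, exposed to compounds for 48 h at 37° in 5% CO2. Plates were centrifuged and supernatant removed, then cells fixed with 20% trichloroacetic acid at 4° for 1 h. Sulforhodamine B staining and OD read as for the adherent lines. Survival is relative to solvent controls.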

Experiment [1] is described as follows: Cytotoxicity against human U373 cells by SRB assay. The experiment is classed as functional, U-373MG ATCC. Conditions: U373 MG, read-out: ED50 (the source's name). In short, it runs like this:
(§1)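 Compounds in 10% DMSO added to cell suspension; 72 h at 37° in humidified 5% CO2. Cells fixed with cold trichloroacetic acid at 4° for 1 h, sulforhodamine B stained 30 min, dye solubilized in 10 mM Tris base, OD 515 nm. A zero-day control was subtracted. Survival is relative to solvent-treated cultures over various concentrations.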

Experiment [2] in a line: Cytotoxicity against human drug-resistant KBV1 cells by SRB assay in presence of vinblastine. It counts as functional. The settings on record: KB-V1, read-out: ED50 (the source's name). Put shortly:
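Same SRB protocol (72 h, 37°, 5% CO2, TCA fix, OD 515 nm, zero-day subtraction). KB-V1 cells were exposed to various compound concentrations with vinblastine at 1 μg/ml in the medium. Survival is relative to solvent-treated controls.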
Background: In SRB staining, fixed cells bind dye roughly in proportion to their protein.

A further experiment deals with Col2. Nature of the experiment: Cytotoxicity against human Col2 cells by SRB assay. It counts as functional. Conditions: read-out: ED50 (the source's name). Put shortly:
as §1

For another experiment, the system named is ZR-75-1. Nature of the experiment: Cytotoxicity against human ZR-75-1 cells by SRB assay. The settings on record: read-out: ED50 (the source's name). The experiment is classed as functional. Put shortly:
as §1

The test system of another experiment is SK-MEL-2. The experiment in a line: Cytotoxicity against human SK-MEL-2 cells by SRB assay. The experiment is classed as functional. Conditions: read-out: ED50 (the source's name). In short, it runs like this: as §1
The next experiment relates to HT. Nature of the experiment: Cytotoxicity against human HT cells by SRB assay. It counts as functional. The settings on record: read-out: ED50 (the source's name). In short, it runs like this: as §1
Experiment [3] is described as follows: Cytotoxicity against human drug-resistant KBV1 cells by SRB assay in absence of vinblastine. Conditions: KB-V1, read-out: ED50 (the source's name). It counts as functional. In short, it runs like this: as §1
Another experiment has as its system A-431. The experiment in a line: Cytotoxicity against human A431 cells by SRB assay. It counts as functional. Conditions: read-out: ED50 (the source's name). In short, it runs like this:
as §1

For a further experiment, the system named is LNCaP. Nature of the experiment: Cytotoxicity against human LNCAP cells by SRB assay. It counts as functional. The settings on record: read-out: ED50 (the source's name). In short, it runs like this:
as §1

In the next experiment the test system is KB. The experiment in a line: Cytotoxicity against human KB cells by SRB assay. Conditions: read-out: ED50 (the source's name). The experiment is classed as functional. Put shortly: as §1
Experiment [4] in a line: Cytotoxicity against human BC1 cells by SRB assay. The experiment is classed as functional. The settings on record: read-out: ED50 (the source's name). Put shortly:
as §1

Another experiment deals with Lu1. Nature of the experiment: Cytotoxicity against human Lu1 cells by SRB assay. It counts as functional. Conditions: read-out: ED50 (the source's name). In short, it runs like this: as §1

Converted amounts (≈) assume the structure as drawn. The source made the active and inactive calls. No cut-off for these calls is given here.

Consider `C/C=C1/CC2[C@H](C(=O)OC)C(NC)Cc3c([nH]c4ccccc34)[C@@H](c3cc4c(cc3OC)C3CCN5C[C@H]6C[C@H](CC)[C@H]5[C@@](C(=O)OC)(C6)C3N4)C[C@H]12` (some centres not stated) [VOACAMINE], for which the outcome with KBV1 was Active.
With `CC[C@]1(O)C[C@@H]2CN(CCc3c([nH]c4ccccc34)[C@@](C(=O)OC)(c3cc4c(cc3OC)N(C)[C@H]3[C@@](O)(C(=O)OC)[C@H](OC(C)=O)[C@]5(CC)C=CCN6CC[C@]43[C@@H]65)C2)C1` [VINBLASTINE], the EC50 is 0.02 µg/mL (≈ 0.0247 µM) in the experiment with P388; 1.1 µg/mL (≈ 1.36 µM) in [1]; 0.5 µg/mL in experiment [2]; 0.01 µg/mL (≈ 0.0123 µM) with Col2; 0.3 µg/mL (≈ 0.37 µM) in the experiment with ZR-75-1; 0.01 µg/mL (≈ 0.0123 µM) in the experiment with SK-MEL-2. Besides, the EC50 in the experiment with HT was 0.02 µg/mL (≈ 0.0247 µM); in experiment [3] it was 2.6 µg/mL (≈ 3.21 µM); in the experiment with A-431, 0.05 µg/mL (≈ 0.0617 µM); in the experiment on LNCaP, 0.1 µg/mL (≈ 0.123 µM); in the experiment on KB, 0.002 µg/mL (≈ 0.00247 µM); in experiment [4], 0.06 µg/mL (≈ 0.074 µM). In the experiment with Lu1, the EC50 came to 0.02 µg/mL (≈ 0.0247 µM).
Regarding `CC[C@H]1C[C@@H]2CN3CCc4c([nH]c5ccccc45)[C@](C(=O)OC)(C2)[C@H]13` [CORONARIDINE], the EC50 with P388 was 3.8 µg/mL (≈ 11.2 µM); in experiment [1], 12 µg/mL (≈ 35.5 µM); in experiment [2] it was 1.9 µg/mL; in the experiment with Col2 it was over 20 µg/mL; in the experiment on ZR-75-1 it was over 20 µg/mL; in the experiment with SK-MEL-2, over 20 µg/mL. The EC50 was over 20 µg/mL in the experiment on HT; 11.2 µg/mL (≈ 33.1 µM) in [3]; 19.1 µg/mL (≈ 56.4 µM) in the experiment with A-431; 10.7 µg/mL (≈ 31.6 µM) with LNCaP; 13.6 µg/mL (≈ 40.2 µM) in the experiment on KB; 7.5 µg/mL (≈ 22.2 µM) in [4]. Moreover, in the experiment on Lu1, the EC50 amounted to 10.9 µg/mL (≈ 32.2 µM).
